Measured values taken from ChEMBL document CHEMBL3045708, “Potential antagonistic effects of nine natural fatty acids against Meloidogyne incognita” (2012).

What was measured:
Type in all cases: functional
[1] = tested on: Meloidogyne incognita; test: Nematicidal activity against Meloidogyne incognita (root-knot nematode) assessed as cumulative percentage of egg hatching at 25 degC at 100 umol/L on day 21 (SDW control = 44.87 +/- 3.93%)
Outline: (§1)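 Eggs (500 in 1 mL suspension) held on a 1 cm sieve of 35 μm pore, set in the center well of a 24-well plate. About 2 mL of fatty acid solution (final 100, 1000 or 2000 μmol/L) was added, reaching only the sieve bottom. The fatty acid was dissolved in acetone/Tween-80/DMSO medium and diluted with sterile distilled water. SDW and medium served as controls. One treatment per plate, six replicates, parafilm-sealed, 25 °C. Hatched J2s were counted and the solution renewed on days 3, 7, 14 and 21; values are cumulative % hatch as mean ± SE.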

[2] = tested on: Meloidogyne incognita; test: Nematicidal activity against Meloidogyne incognita (root-knot nematode) assessed as cumulative percentage of egg hatching at 25 degC at 2000 umol/L on day 3 (SDW control = 0.57 +/- 0.37%); outline: as §1
[3] = tested on: Meloidogyne incognita; test: Nematicidal activity against second-stage juvenile of Meloidogyne incognita (root-knot nematode) assessed as mortality at 25 degC at 1000 umol/L after 24 hr Rvb = 1.47 to 2.51%)
[4] = tested on: Meloidogyne incognita; test: Nematicidal activity against Meloidogyne incognita (root-knot nematode) assessed as cumulative percentage of egg hatching at 25 degC at 1000 umol/L on day 7 (SDW control = 12.63 +/- 3.84%); outline: as §1
[5] = tested on: Meloidogyne incognita; test: Nematicidal activity against second-stage juvenile of Meloidogyne incognita (root-knot nematode) assessed as mortality at 25 degC at 2000 umol/L after 12 hr (reference value: 1.79 to 3.30%)
[6] = tested on: Meloidogyne incognita; test: Nematicidal activity against Meloidogyne incognita (root-knot nematode) assessed as cumulative percentage of egg hatching at 25 degC at 100 umol/L on day 7 (SDW control = 12.63 +/- 3.84%); outline: as §1
[7] = tested on: Meloidogyne incognita; test: Nematicidal activity against Meloidogyne incognita (root-knot nematode) assessed as cumulative percentage of egg hatching at 25 degC at 1000 umol/L on day 14 (SDW control = 35.77 +/- 4.48%); outline: as §1
[8] = tested on: Meloidogyne incognita; test: Nematicidal activity against second-stage juvenile of Meloidogyne incognita (root-knot nematode) assessed as mortality at 25 degC at 100 umol/L after 12 hr (reference value: 1.79 to 3.30%)
[9] = tested on: Meloidogyne incognita; test: Nematicidal activity against second-stage juvenile of Meloidogyne incognita (root-knot nematode) assessed as mortality at 25 degC at 2000 umol/L after 24 hr Rvb = 1.47 to 2.51%)
[10] = tested on: Meloidogyne incognita; test: Nematicidal activity against second-stage juvenile of Meloidogyne incognita (root-knot nematode) assessed as mortality at 25 degC at 100 umol/L after 24 hr (reference value: 1.47 to 2.51%)
[11] = tested on: Meloidogyne incognita; test: Nematicidal activity against Meloidogyne incognita (root-knot nematode) assessed as cumulative percentage of egg hatching at 25 degC at 2000 umol/L on day 21 (SDW control = 44.87 +/- 3.93%); outline: as §1
[12] = tested on: Meloidogyne incognita; test: Nematicidal activity against Meloidogyne incognita (root-knot nematode) assessed as cumulative percentage of egg hatching at 25 degC at 100 umol/L on day 14 (SDW control = 35.77 +/- 4.48%); outline: as §1
[13] = tested on: Meloidogyne incognita; test: Nematicidal activity against second-stage juvenile of Meloidogyne incognita (root-knot nematode) assessed as mortality at 25 degC at 1000 umol/L after 12 hr (reference value: 1.79 to 3.30%)
[14] = tested on: Meloidogyne incognita; test: Nematicidal activity against Meloidogyne incognita (root-knot nematode) assessed as cumulative percentage of egg hatching at 25 degC at 2000 umol/L on day 14 (SDW control = 35.77 +/- 4.48%); outline: as §1
[15] = tested on: Meloidogyne incognita; test: Nematicidal activity against Meloidogyne incognita (root-knot nematode) assessed as cumulative percentage of egg hatching at 25 degC at 2000 umol/L on day 7 (SDW control = 12.63 +/- 3.84%); outline: as §1
[16] = tested on: Meloidogyne incognita; test: Nematicidal activity against Meloidogyne incognita (root-knot nematode) root-knot nematodes assessed as cumulative percentage of egg hatching at 25 degC at 100 umol/L on day 3 (SDW control = 0.57 +/- 0.37%); outline: as §1
[17] = tested on: Meloidogyne incognita; test: Nematicidal activity against Meloidogyne incognita (root-knot nematode) assessed as cumulative percentage of egg hatching at 25 degC at 1000 umol/L on day 3 (SDW control = 0.57 +/- 0.37%); outline: as §1
[18] = tested on: Meloidogyne incognita; test: Nematicidal activity against Meloidogyne incognita (root-knot nematode) assessed as cumulative percentage of egg hatching at 25 degC at 1000 umol/L on day 21 (SDW control = 44.87 +/- 3.93%); outline: as §1

In the case of CCCC(=O)O [BUTYRIC ACID], the Activity [1] is reported as 20.37%, the Activity [2] is reported as 0.67% and the mortality at 1000 µM [3] is reported as 2.34%. The Activity [4] was 7.87%, the mortality at 2000 µM [5] was 3.23% and the Activity [6] was 6.7%. For the same compound, the Activity [7] was 17.17%, the mortality at 100 µM [8] was 2.55% and the mortality at 2000 µM [9] was 3.28%. For the same compound, the mortality at 100 µM [10] was 2.91%, the Activity [11] was 14.13% and the Activity [12] was 13.9%. It also gave a mortality at 1000 µM [13] of 3.34%, an Activity [14] of 8.17% and an Activity [15] of 4.47%. It also gave an Activity [16] of 1.6%, an Activity [17] of 2% and an Activity [18] of 21.47%.
Work on CCCCCCCCCC(=O)O [DECANOIC ACID] yielded an Activity [1] of 25.93%, an Activity [2] of 0.23% and a mortality at 1000 µM [3] of 1.63%. The Activity [4] was 4.77%, the mortality at 2000 µM [5] was 25.2% and the Activity [6] was 4.73%. It also gave an Activity [7] of 11.5%, a mortality at 100 µM [8] of 2.01% and a mortality at 2000 µM [9] of 61%. It also gave a mortality at 100 µM [10] of 5.16%, an Activity [11] of 7.1% and an Activity [12] of 19.57%. For the same compound, the mortality at 1000 µM [13] was 16.9%, the Activity [14] was 4.8% and the Activity [15] was 2.07%. It also gave an Activity [16] of 0.43%, an Activity [17] of 0.97% and an Activity [18] of 16.4%.
With CCCCCCCCCCCC(=O)O [DODECANOATE] the Activity [1] was 27.1%, the Activity [2] was 1.6% and the mortality at 1000 µM [3] was 2.46%. For the same compound, the Activity [4] was 12.7%, the mortality at 2000 µM [5] was 38% and the Activity [6] was 4.73%. For the same compound, the Activity [7] was 20.37%, the mortality at 100 µM [8] was 1.22% and the mortality at 2000 µM [9] was 41.3%. It also gave a mortality at 100 µM [10] of 15.8%, an Activity [11] of 20.77% and an Activity [12] of 20.1%. For the same compound, the mortality at 1000 µM [13] was 21.3%, the Activity [14] was 17.47% and the Activity [15] was 7.57%. It also gave an Activity [16] of 0.5%, an Activity [17] of 3.67% and an Activity [18] of 24.17%.
CCCCCC(=O)O [HEXANOATE] was tested, and the Activity [1] was 15.97%, the Activity [2] was 0.8% and the mortality at 1000 µM [3] was 2.29%. It also gave an Activity [4] of 7.67%, a mortality at 2000 µM [5] of 2.02% and an Activity [6] of 2.97%. The Activity [7] was 16.67%, the mortality at 100 µM [8] was 0.39% and the mortality at 2000 µM [9] was 4.44%. It also gave a mortality at 100 µM [10] of 1.5%, an Activity [11] of 19.67% and an Activity [12] of 9.57%. It also gave a mortality at 1000 µM [13] of 1.09%, an Activity [14] of 14.4% and an Activity [15] of 6.4%. For the same compound, the Activity [16] was 0.87%, the Activity [17] was 2.77% and the Activity [18] was 21.2%.
CCCCC/C=C\C/C=C\CCCCCCCC(=O)O [LINOLEIC ACID] gave an Activity [1] of 37.97%, an Activity [2] of 0.33% and a mortality at 1000 µM [3] of 3.3%. For the same compound, the Activity [4] was 6.6%, the mortality at 2000 µM [5] was 3.41% and the Activity [6] was 6.17%. It also gave an Activity [7] of 20.43%, a mortality at 100 µM [8] of 3.12% and a mortality at 2000 µM [9] of 5.1%. It also gave a mortality at 100 µM [10] of 3.72%, an Activity [11] of 11.33% and an Activity [12] of 29.8%. For the same compound, the mortality at 1000 µM [13] was 4.72%, the Activity [14] was 5.87% and the Activity [15] was 2.3%. It also gave an Activity [16] of 0.33%, an Activity [17] of 0.13% and an Activity [18] of 29.47%.
Compound CCCCCCCCCCCCCC(=O)O [MYRISTIC ACID] has an Activity [1] of 27.67%, an Activity [2] of 0.27% and a mortality at 1000 µM [3] of 1.57%. The Activity [4] was 1.47%, the mortality at 2000 µM [5] was 2.11% and the Activity [6] was 8.87%. For the same compound, the Activity [7] was 12.93%, the mortality at 100 µM [8] was 1.31% and the mortality at 2000 µM [9] was 3.76%. For the same compound, the mortality at 100 µM [10] was 2.46%, the Activity [11] was 20% and the Activity [12] was 18.4%. It also gave a mortality at 1000 µM [13] of 2.29%, an Activity [14] of 12% and an Activity [15] of 1.53%. The Activity [16] was 1.8%, the Activity [17] was 0.37% and the Activity [18] was 23.97%.
In the case of CCCCCCCC(=O)O [OCTANOIC ACID], the Activity [1] is reported as 30.93%, the Activity [2] is reported as 0.73% and the mortality at 1000 µM [3] is reported as 1.08%. It also gave an Activity [4] of 9.03%, a mortality at 2000 µM [5] of 49.9% and an Activity [6] of 8.6%. The Activity [7] was 16.87%, the mortality at 100 µM [8] was 1.65% and the mortality at 2000 µM [9] was 56.4%. The mortality at 100 µM [10] was 40.5%, the Activity [11] was 15.07% and the Activity [12] was 23.63%. The mortality at 1000 µM [13] was 65.6%, the Activity [14] was 13.07% and the Activity [16] was 2.3%. For the same compound, the Activity [17] was 2.6% and the Activity [18] was 21%.
For CCCCCCCC/C=C\CCCCCCCC(=O)O [OLEIC ACID], the Activity [1] was 24.93%, the Activity [2] was 1.23% and the mortality at 1000 µM [3] was 2.42%. The Activity [4] was 6.03%, the mortality at 2000 µM [5] was 4.49% and the Activity [6] was 6.07%. It also gave an Activity [7] of 18.53%, a mortality at 100 µM [8] of 3.54% and a mortality at 2000 µM [9] of 4.58%. For the same compound, the mortality at 100 µM [10] was 3.54%, the Activity [11] was 21.8% and the Activity [12] was 16.6%. The mortality at 1000 µM [13] was 4.52%, the Activity [14] was 16.53% and the Activity [15] was 7.47%. It also gave an Activity [16] of 1.47%, an Activity [17] of 0.67% and an Activity [18] of 25.57%.
Work on CCCCCCCCCCCCCCCC(=O)O [PALMITIC ACID] yielded an Activity [1] of 22.3%, an Activity [2] of 0.7% and a mortality at 1000 µM [3] of 3.03%. For the same compound, the Activity [4] was 2.8%, the mortality at 2000 µM [5] was 5.44% and the Activity [6] was 5.73%. The Activity [7] was 9.53%, the mortality at 100 µM [8] was 3.33% and the mortality at 2000 µM [9] was 4.91%. For the same compound, the mortality at 100 µM [10] was 3.36%, the Activity [11] was 20.17% and the Activity [12] was 15.07%. It also gave a mortality at 1000 µM [13] of 6.71%, an Activity [14] of 17.23% and an Activity [15] of 6.63%. The Activity [16] was 1.13%, the Activity [17] was 0.23% and the Activity [18] was 13.4%.
